ChEMBL document CHEMBL1821594, “Synthesis and anticancer evaluation of novel 2-cyclopropylimidazo[2,1-b][1,3,4]-thiadiazole derivatives” (2011)

Tests used:
Format in all cases: functional
CCRF-CEM = test: Antitumor activity against human CCRF-CEM cells after 48 hrs by SRB assay
In short: (§1)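 Cells grown in RPMI 1640 with 5% FBS and 2 mM L-glutamine and seeded at 5000–40,000 cells/well according to doubling time. They were preincubated 24 h at 37 °C, 5% CO2, then exposed to DMSO-solubilized compound for 48 h. Adherent cells were fixed with cold TCA (10% final), suspension cells with 16% final. Stained with 0.4% SRB; absorbance at 515 nm. Percent growth calculated against time-zero and control plates.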

SK-MEL-5 = test: Antitumor activity against human SK-MEL-5 cells after 48 hrs by SRB assay; details: SK-MEL-5, 48 h; in short: as §1
UACC-62 = test: Antitumor activity against human UACC62 cells after 48 hrs by SRB assay; details: UACC-62, 48 h
In short: (§2)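 NCI-60 protocol. Cells were grown in RPMI 1640 with 5% FBS and 2 mM L-glutamine, plated at 5000–40,000 cells/well, and preincubated 24 h at 37 °C, 5% CO2. Time-zero plates were TCA-fixed. Compounds were in DMSO and incubated 48 h. Fixation used cold TCA (final 16% for suspension SR; final 10% for adherent lines 2-7). Plates were stained with 0.4% SRB in 1% acetic acid, solubilized in 10 mM Tris base, and read at 515 nm. Percent growth was calculated from Tz, C and Ti.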

IGROV-1 = test: Antitumor activity against human IGROV1 cells after 48 hrs by SRB assay; details: IGROV-1, 48 h; in short: as §1
OVCAR-3 = test: Antitumor activity against human OVCAR3 cells after 48 hrs by SRB assay; details: OVCAR-3, 48 h; in short: as §1
OVCAR-8 = test: Antitumor activity against human OVCAR8 cells after 48 hrs by SRB assay; details: OVCAR-8, 48 h; in short: as §1
NCI/ADR-RES = test: Antitumor activity against human NCI/ADR-RES cells after 48 hrs by SRB assay; in short: as §1
SK-OV-3 = test: Antitumor activity against human SKOV3 cells after 48 hrs by SRB assay; details: SK-OV-3, 48 h; in short: as §1
786-0 = test: Antitumor activity against human 786-0 cells after 48 hrs by SRB assay; details: 786-0, 48 h; in short: as §1
PC-3 = test: Antitumor activity against human PC3 cells after 48 hrs by SRB assay; details: PC-3, 48 h; in short: as §1
MCF7 = test: Antitumor activity against human MCF7 cells after 48 hrs by SRB assay; details: MCF7, 48 h; in short: as §1
BT-549 = test: Antitumor activity against human BT549 cells after 48 hrs by SRB assay; details: BT-549, 48 h; in short: as §1
T47D = test: Antitumor activity against human T47D cells after 48 hrs by SRB assay; in short: as §2
MDA-MB-468 = test: Antitumor activity against human MDA-MB-468 cells after 48 hrs by SRB assay; details: MDA-MB-468, 48 h; in short: as §1
NCI-H322M = test: Antitumor activity against human NCI-H322M cells after 48 hrs by SRB assay; in short: as §1
K562 = test: Antitumor activity against human K562 cells after 48 hrs by SRB assay; details: K562, 48 h; in short: as §1
MOLT-4 = test: Antitumor activity against human MOLT4 cells after 48 hrs by SRB assay; details: MOLT-4, 48 h; in short: as §1
EKVX = test: Antitumor activity against human EKVX cells after 48 hrs by SRB assay; in short: as §1
HOP-62 = test: Antitumor activity against human HOP62 cells after 48 hrs by SRB assay; details: HOP-62, 48 h; in short: as §1
NCI-H460 = test: Antitumor activity against human NCI-H460 cells after 48 hrs by SRB assay; details: NCI-H460, 48 h; in short: as §1
NCI-H522 = test: Antitumor activity against human NCI-H522 cells after 48 hrs by SRB assay; details: NCI-H522, 48 h; in short: as §1
COLO 205 = test: Antitumor activity against human COLO205 cells after 48 hrs by SRB assay; details: COLO 205, 48 h; in short: as §1
HT-29 = test: Antitumor activity against human HT-29 cells after 48 hrs by SRB assay; details: HT-29, 48 h; in short: as §1
KM12 = test: Antitumor activity against human KM12 cells after 48 hrs by SRB assay; details: KM12, 48 h; in short: as §1
SF-539 = test: Antitumor activity against human SF539 cells after 48 hrs by SRB assay; details: SF-539, 48 h; in short: as §1
U-251 = test: Antitumor activity against human U251 cells after 48 hrs by SRB assay; details: U-251, 48 h; in short: as §2
LOX IMVI = test: Antitumor activity against human LOXIMVI cells after 48 hrs by SRB assay; in short: as §1
Malme-3M = test: Antitumor activity against human MALME-3M cells after 48 hrs by SRB assay; in short: as §1
MDA-MB-435 = test: Antitumor activity against human MDA-MB-435 cells after 48 hrs by SRB assay; details: MDA-MB-435, 48 h; in short: as §1
[1] = read-out: LC50 (the source's name)

Work on `Clc1ccc(-c2nc3sc(C4CC4)nn3c2Br)cc1` yielded a GI50 (CCRF-CEM) of 3.66 µM, a TGI (CCRF-CEM) greater than 100 µM and a CC50 (CCRF-CEM; [1]) greater than 100 µM. For the same molecule, the GI50 (SK-MEL-5) was 2.17 µM, the TGI (SK-MEL-5) was greater than 100 µM and the CC50 (SK-MEL-5; [1]) was greater than 100 µM. The GI50 (UACC-62) was 4.36 µM, the TGI (UACC-62) was greater than 100 µM and the CC50 (UACC-62; [1]) was greater than 100 µM. It also gave a GI50 (IGROV-1) of 17.3 µM, a TGI (IGROV-1) greater than 100 µM and a CC50 (IGROV-1; [1]) greater than 100 µM. The GI50 (OVCAR-3) was 4.63 µM, the TGI (OVCAR-3) was greater than 100 µM and the CC50 (OVCAR-3; [1]) was greater than 100 µM. It also gave a GI50 (OVCAR-8) of 5.76 µM, a TGI (OVCAR-8) greater than 100 µM and a CC50 (OVCAR-8; [1]) greater than 100 µM. For the same molecule, the GI50 (NCI/ADR-RES) was 4.18 µM, the TGI (NCI/ADR-RES) was greater than 100 µM and the CC50 (NCI/ADR-RES; [1]) was greater than 100 µM. It also gave a GI50 (SK-OV-3) of 35 µM, a TGI (SK-OV-3) greater than 100 µM and a CC50 (SK-OV-3; [1]) greater than 100 µM. For the same molecule, the GI50 (786-0) was 13.6 µM, the TGI (786-0) was greater than 100 µM and the CC50 (786-0; [1]) was greater than 100 µM. The GI50 (PC-3) was 2.22 µM, the TGI (PC-3) was greater than 100 µM and the CC50 (PC-3; [1]) was greater than 100 µM. The GI50 (MCF7) was 8.18 µM, the TGI (MCF7) was greater than 100 µM and the CC50 (MCF7; [1]) was greater than 100 µM. It also gave a GI50 (BT-549) of 4.07 µM, a TGI (BT-549) greater than 100 µM and a CC50 (BT-549; [1]) greater than 100 µM. The GI50 (T47D) was 4.49 µM, the TGI (T47D) was 73.5 µM and the CC50 (T47D; [1]) was greater than 100 µM. For the same molecule, the GI50 (MDA-MB-468) was 2.95 µM, the TGI (MDA-MB-468) was greater than 100 µM and the CC50 (MDA-MB-468; [1]) was greater than 100 µM. The GI50 (NCI-H322M) was 43.4 µM, the TGI (NCI-H322M) was greater than 100 µM and the CC50 (NCI-H322M; [1]) was greater than 100 µM. The GI50 (K562) was 1.79 µM, the TGI (K562) was greater than 100 µM and the CC50 (K562; [1]) was greater than 100 µM. For the same molecule, the GI50 (MOLT-4) was 2.97 µM, the TGI (MOLT-4) was greater than 100 µM and the CC50 (MOLT-4; [1]) was greater than 100 µM. It also gave a GI50 (EKVX) of 5.22 µM, a TGI (EKVX) greater than 100 µM and a CC50 (EKVX; [1]) greater than 100 µM. It also gave a GI50 (HOP-62) of 38.1 µM, a TGI (HOP-62) greater than 100 µM and a CC50 (HOP-62; [1]) greater than 100 µM. For the same molecule, the GI50 (NCI-H460) was 5.25 µM, the TGI (NCI-H460) was greater than 100 µM and the CC50 (NCI-H460; [1]) was greater than 100 µM. For the same molecule, the GI50 (NCI-H522) was 5.31 µM, the TGI (NCI-H522) was 55.4 µM and the CC50 (NCI-H522; [1]) was greater than 100 µM. It also gave a GI50 (COLO 205) of 7.23 µM, a TGI (COLO 205) greater than 100 µM and a CC50 (COLO 205; [1]) greater than 100 µM. For the same molecule, the GI50 (HT-29) was 6.12 µM, the TGI (HT-29) was greater than 100 µM and the CC50 (HT-29; [1]) was greater than 100 µM. The GI50 (KM12) was 3.77 µM, the TGI (KM12) was greater than 100 µM and the CC50 (KM12; [1]) was greater than 100 µM. The GI50 (SF-539) was 6.78 µM, the TGI (SF-539) was greater than 100 µM and the CC50 (SF-539; [1]) was greater than 100 µM. It also gave a GI50 (U-251) of 4.29 µM, a TGI (U-251) greater than 100 µM and a CC50 (U-251; [1]) greater than 100 µM. For the same molecule, the GI50 (LOX IMVI) was 9.2 µM, the TGI (LOX IMVI) was greater than 100 µM and the CC50 (LOX IMVI; [1]) was greater than 100 µM. For the same molecule, the GI50 (Malme-3M) was 8.79 µM, the TGI (Malme-3M) was greater than 100 µM and the CC50 (Malme-3M; [1]) was greater than 100 µM. For the same molecule, the GI50 (MDA-MB-435) was 6.08 µM, the TGI (MDA-MB-435) was greater than 100 µM and the CC50 (MDA-MB-435; [1]) was greater than 100 µM.
